The values below come from ChEMBL document CHEMBL1154084, “Preparation and antitubercular activities in vitro and in vivo of novel Schiff bases of isoniazid” (Eur J Med Chem, 2009).

Series [1] can be described thus: Selectivity index, ratio IC50 for african green monkey Vero cells to MIC for Mycobacterium tuberculosis H37Rv. Type of series: functional. In short, it runs like this: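 Vero cells exposed 72 h, at up to ten times the MIC, with viability read by a cell proliferation assay. SI is IC50 divided by the MIC against H37Rv; the screening criterion is SI >10.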
Series [2] concerns Mycobacterium tuberculosis. In words: Antitubercular activity against Mycobacterium tuberculosis H37Rv by broth dilution method. Type of series: functional.
For series [3], the system named is Mycobacterium tuberculosis. The experiment in a line: Bacteriostatic activity in Mycobacterium tuberculosis Erdman infected in mouse macrophages assessed as reduction of colony forming units after 7 days. Type of series: functional. Particulars: 168 h. In short, it runs like this: (§1)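 CFU read at 7 days against drug-free controls. EC90 is the lowest concentration giving 90% CFU reduction (bacteriostatic); EC99 is the lowest giving 99% (bactericidal).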

In series [4] the test system is Mycobacterium tuberculosis. In words: Bactericidal activity in Mycobacterium tuberculosis Erdman infected in mouse macrophages assessed as reduction of colony forming units after 7 days. Type of series: functional. Particulars: 168 h. In short, it runs like this:
as §1

Series [5] can be described thus: Ratio of EC90 for Mycobacterium tuberculosis Erdman to MIC for Mycobacterium tuberculosis H37Rv. Type of series: functional.
Another series is filed under the species Mus musculus. In words: Toxicity in C57BL/6 mouse assessed as overt toxicity. Type of series: organism-based. Particulars: in vivo. A digest of the protocol:
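C57BL/6 mice infected intranasally with approximately one million viable M. tuberculosis organisms. Dosing by gavage at 25 mg/kg body weight (compound in DMSO diluted in distilled water), starting one day post-infection and given for two days. Animals observed for ill effects or overt toxicity until sacrifice by CO2 inhalation three days post-infection. Groups of six mice.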

The test system of series [6] is Mycobacterium tuberculosis. In words: Antitubercular activity against Mycobacterium tuberculosis Erdman by broth dilution method. Type of series: functional. A digest of the protocol:
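Modified 7H10 broth (no agar or malachite green; pH 6.6) with 10% OADC and 0.05% Tween 80; broth dilution MIC90. Inoculum grown 5 days at 37°C on rotary shaker, diluted to 100 Klett units/mL (about 5 × 10^7 cfu/mL), checked by triplicate 7H10 agar counts after 4 weeks at 37°C. Compounds dissolved in DMSO, diluted in distilled water; isoniazid and PAS as reference standards.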

The test system of series [7] is Mycobacterium tuberculosis. In words: Antitubercular activity against Mycobacterium tuberculosis infected in C57BL/6 mouse assessed reduction in colony forming units per lung at 25 mg/kg administered for 2 days after 24 hrs post-infection measured after 3 days by short course therapy (Rvb=6.37 +/- 0.24 logCFU/lung). Type of series: functional.
Series [8] relates to Mycobacterium tuberculosis. In words: Antitubercular activity against Mycobacterium tuberculosis infected in C57BL/6 mouse assessed reduction in colony forming units per lung at 25 mg/kg administered for 2 days after 24 hrs post-infection measured after 3 days by short course therapy (Rvb=6.51 +/- 0.13 logCFU/lung). Type of series: functional.
For series [9], the system named is Mycobacterium tuberculosis. The experiment in a line: Antitubercular activity against Mycobacterium tuberculosis infected in CD1 mouse assessed colony forming units per lung at 25 mg/kg administered 5 days a week for 4 weeks after 1 week post-infection by long course therapy (Rvb=8.80 +/- 0.18 logCFU/lung). Type of series: functional.

Converted amounts (≈) assume the structure as drawn.

On to `COc1cc(/C=N/NC(=O)c2ccncc2)cc(I)c1OC`, for which, in [1], the Ratio was 297. Moreover, the MIC90 in series [2] was 0.2 µg/mL (≈ 0.486 µM).
Consider `CC(C)=CCC/C(C)=C/C=N/NC(=O)c1ccncc1`, for which, in series [2], the MIC90 was determined as 0.1 µg/mL (≈ 0.369 µM).
Consider `CC(C)=NNC(=O)c1ccncc1`, for which the Ratio in series [1] is recorded as over 10000. Besides, in series [2], the MIC90 was 0.1 µg/mL (≈ 0.564 µM).
For `O=C(N/N=C/c1ccc(Br)cc1)c1ccncc1`, in [1], the Ratio is on record as 12. This molecule gave an MIC90 in series [2] of 3.13 µg/mL (≈ 10.3 µM).
In [2], `CCC/C=C/C=N/NC(=O)c1ccncc1` showed an MIC90 of under 6.25 µg/mL.
Turning to `CC1C/C(=N/NC(=O)c2ccncc2)CC(C)(C)C1` (stereo not drawn), the Ratio was over 2000 in series [1] and 2.52 in series [5]. For the same molecule, the concentration for an effect of 90% (EC90) in series [3] came out at 0.063 µg/mL (≈ 0.243 µM). Also, the EC99 in series [4] stood at 0.15 µg/mL. Also, the MIC90 in series [2] was under 0.025 µg/mL.
As for `CCOC(=O)C/C(C)=N\NC(=O)c1ccncc1` [ETHYL ACETOACETATE ISONICOTINOYLHYDRAZONE], in series [1], the Ratio is over 5000. Besides, the MIC90 in series [2] came to 0.2 µg/mL (≈ 0.802 µM).
Turning to `O=C(N/N=C/c1c(F)cccc1F)c1ccncc1`, the figures for the Ratio in [1] and in series [5] were over 1250 and 0.37, respectively. For the same molecule, the EC90 in [3] was found to be 0.037 µg/mL (≈ 0.142 µM). In addition, in [4], the EC99 was 0.15 µg/mL. The MIC90 in series [2] came to 0.1 µg/mL (≈ 0.383 µM).
For `CCOC(=O)/C(CCc1ccccc1)=N\NC(=O)c1ccncc1`, the Ratio in series [1] is over 1250. In [2], this molecule had an MIC90 of 0.1 µg/mL (≈ 0.307 µM).
Regarding `CCC/C(CC(=O)OCC)=N/NC(=O)c1ccncc1` [ETHYL BUTYRYL ACETATE ISONICOTINOYLHYDRAZONE], the Ratio in series [1] was over 2631. The molecule further came in with an MIC90 in series [2] of 0.39 µg/mL.
In the case of `CCCCCCOc1ccc(/C=N/NC(=O)c2ccncc2)cc1`, the Ratio in series [1] came to 1.5.
Turning to `CC(C)=CCCC(C)C/C=N/NC(=O)c1ccncc1` (stereo not drawn), the Ratio in [1] was over 1000. In [2], this molecule displayed an MIC90 of 0.2 µg/mL (≈ 0.732 µM).
For the molecule `O=C(N/N=C/c1ccccc1OCc1ccccc1)c1ccncc1`, the Activity entry in the series listed under Mus musculus is reported as “Non-toxic”. In addition, in [6], the MIC90 stood at 0.06 µg/mL (≈ 0.181 µM). For the same molecule, in series [7], the log10cfu is 5.49.
Consider `O=C(N/N=C/C=C(c1ccccc1)c1ccccc1)c1ccncc1`, for which the Ratio stood at 68 in series [1] and 0.28 in series [5]. Moreover, in [3], the EC90 stood at 0.028 µg/mL (≈ 0.0855 µM). In [4], the EC99 was found to be 0.121 µg/mL.
Regarding `O=C(N/N=C/c1cccc(Cl)c1Cl)c1ccncc1`, the Ratio in series [1] was over 32; in [5] it was 0.09. Also, the EC90 in series [3] came out at 0.071 µg/mL (≈ 0.241 µM). Besides, the EC99 in series [4] was 0.3 µg/mL. Moreover, in series [2], the MIC90 was 0.78 µg/mL (≈ 2.65 µM).
For `Nc1ccc(C(=O)O)c(O)c1` [AMINOSALICYLIC ACID], in [6], the minimal inhibitory concentration (MIC) was 0.03 µg/mL (≈ 0.196 µM).
Turning to `CCOC(=O)C/C(Cc1ccccc1)=N/NC(=O)c1ccncc1`, the Ratio in series [1] was over 1250; in series [5], 0.1. In addition, the EC90 in series [3] amounted to 0.01 µg/mL (≈ 0.0307 µM). In addition, the EC99 in [4] turned out to be 0.211 µg/mL. The MIC90 in [2] worked out at 0.1 µg/mL (≈ 0.307 µM).
Turning to `CC(/C=N/NC(=O)c1ccncc1)=C\c1ccccc1`, the Ratio in series [1] was over 250. Also, in series [8], the log10cfu amounted to 5.22. Further, in series [2], the MIC90 stood at 0.5 µg/mL (≈ 1.88 µM).
Consider `O=C(N/N=C/c1ccccc1[N+](=O)[O-])c1ccncc1`, for which the MIC90 in series [2] was found to be 0.39 µg/mL (≈ 1.44 µM).
With `O=C(N/N=C/c1ccc(Cl)c([N+](=O)[O-])c1)c1ccncc1`, the Ratio in series [1] was over 64; in series [5], 0.2. The EC90 in [3] is 0.078 µg/mL (≈ 0.256 µM). The EC99 in series [4] came to 0.3 µg/mL. This molecule came in with an MIC90 in [2] of 0.39 µg/mL (≈ 1.28 µM).
As for `CCCCCCCCCCCC/C=N\NC(=O)c1ccncc1`, in series [1], the Ratio is given as 374. In [2], this molecule returned an MIC90 of 0.2 µg/mL (≈ 0.63 µM).
With `COc1ccc(/C=C/C=N/NC(=O)c2ccncc2)cc1`, the Ratio in series [1] was over 50.
In the case of `O=C(N/N=C/c1ccc(/C=N/NC(=O)c2ccncc2)cc1)c1ccncc1`, in [1], the Ratio is on record as over 126. Further, in series [2], the MIC90 was 0.05 µg/mL (≈ 0.134 µM).
Regarding `O=C(N/N=C/c1ccccc1Cl)c1ccncc1`, in series [1], the Ratio is recorded as over 128. The MIC90 in series [2] is 0.78 µg/mL (≈ 3 µM).
Consider `C/C=C/C=N/NC(=O)c1ccncc1`, for which the MIC90 in series [2] was under 6.25 µg/mL.
`CC(C)C/C=C(\C=N\NC(=O)c1ccncc1)C(C)C`: the Ratio in [1] is listed as over 10. In [8], this molecule returned a log10cfu of 5.49.
For `O=C(N/N=C/c1cccc([N+](=O)[O-])c1)c1ccncc1`, the Ratio in series [1] turned out to be 8.
In the case of `O=C(N/N=C/c1ccccc1)c1ccncc1` [N'-BENZYLIDENE ISONICOTINOHYDRAZIDE], the Ratio in series [1] is given as 4000. The MIC90 in [2] stood at 0.05 µg/mL (≈ 0.222 µM).
Consider `CCCCC/C(=N\NC(=O)c1ccncc1)c1ccccc1`, for which the Ratio in [1] stood at 25; in series [5], 0.13. Moreover, in series [3], the EC90 came out at 0.05 µg/mL (≈ 0.169 µM). For the same molecule, the EC99 in series [4] was 0.25 µg/mL. The MIC90 in series [2] was 0.39 µg/mL (≈ 1.32 µM).
Regarding `O=C(NN=C1CCCCC1)c1ccncc1`, the results for the Ratio in series [1] and in [5] were over 40000 and 2.7, respectively. The EC90 in series [3] stood at 0.08 µg/mL (≈ 0.368 µM). The EC99 in series [4] was 0.42 µg/mL. In series [9], this molecule registered a log10cfu of 4.65. Also, the MIC90 in [2] amounted to 0.03 µg/mL (≈ 0.138 µM).
Molecule `CCCCCCCCCCCCC/C=N\NC(=O)c1ccncc1` showed an MIC90 in series [2] of 0.2 µg/mL (≈ 0.603 µM).
With `O=C(N/N=C/c1ccc(I)cc1)c1ccncc1`, in series [1], the Ratio is given as over 50. Also, the MIC90 in [2] worked out at 0.2 µg/mL (≈ 0.57 µM).
`CCCCOc1ccc(/C=N/NC(=O)c2ccncc2)cc1`: the Ratio in series [1] is listed as over 2000. This molecule also registered an MIC90 in series [2] of 0.1 µg/mL (≈ 0.336 µM).
In [2], `CCCC/C=C/C=N/NC(=O)c1ccncc1` returned an MIC90 of under 6.25 µg/mL.
For the molecule `CC/C=C/C=N/NC(=O)c1ccncc1`, the results for the Ratio in series [1] and in series [5] were 712 and 0.56, respectively. The EC90 in series [3] worked out at 0.028 µg/mL (≈ 0.138 µM). Further, the EC99 in [4] turned out to be 0.529 µg/mL. Moreover, the MIC90 in series [2] was found to be 0.05 µg/mL (≈ 0.246 µM).
Regarding `CCCC/C=C(\C=N\NC(=O)c1ccncc1)CCC`, the Ratio in series [1] is 1.6.
Molecule `O=C(N/N=C/c1c(Cl)cccc1Cl)c1ccncc1` gave an MIC90 in series [2] of under 6.25 µg/mL.
Molecule `O=C(N/N=C/C=N/NC(=O)c1ccncc1)c1ccncc1` had an MIC90 in series [2] of 0.1 µg/mL (≈ 0.338 µM).
For `O=C(N/N=C/c1ccc(Cl)c(Cl)c1)c1ccncc1`, the Ratio in series [1] was over 50; in series [5], 0.53. Also, the EC90 in series [3] stood at 0.106 µg/mL (≈ 0.36 µM). The EC99 in series [4] turned out to be 0.596 µg/mL. Besides, the MIC90 in [2] stood at 0.2 µg/mL (≈ 0.68 µM).
In the case of `O=C(N/N=C/c1ccc(F)c(F)c1)c1ccncc1`, the MIC90 in series [2] was found to be 1.56 µg/mL (≈ 5.97 µM).
Take `NNC(=O)c1ccncc1` [ISONIAZID]: the Activity result in the series filed under Mus musculus is listed as “Non-toxic”. Moreover, the log10cfu stood at 4.96 in series [8], 4.71 in [9] and 5.58 in [7]. Moreover, the Ratio in series [5] stood at 1. The MIC in [6] and in series [2] was 0.03 µg/mL (≈ 0.219 µM) each time.
`O=C(N/N=C/c1ccc(Cl)cc1)c1ccncc1`: the Ratio in series [1] is over 50; in [5], 0.2. The EC90 in series [3] was determined as 0.04 µg/mL (≈ 0.154 µM). In series [4], the EC99 amounted to 0.14 µg/mL. The MIC90 in series [2] is 0.2 µg/mL (≈ 0.77 µM).
Regarding `COc1cc(/C=N/NC(=O)c2ccncc2)cc(I)c1O`, the Ratio in [1] is recorded as over 160. In [2], this molecule had an MIC90 of 0.39 µg/mL (≈ 0.982 µM).
With `COc1ccccc1/C=C/C=N/NC(=O)c1ccncc1`, the MIC90 in [2] stood at 0.1 µg/mL (≈ 0.355 µM).
